Bioassay records: PubChem, several laboratories
JMJD2C inh: inhibitors of human GASC-1 (JMJD2C) demethylase; Q9H3R0; GST-JMJD2C(1-420) H3K9me3 demethylation, DELFIA europium; inhibition, % at 2.35 µM; 330,000 tested, 0.069% active;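 active means more than half of a compound's replicate wells show inhibition beyond 50%, single wells judged on their own value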;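 further: signal counts dimethyl H3K9 product captured on neutravidin plate; 0% = median of DMSO wells and 100% = 0.3 times that DMSO median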
Hep lipid drop: hepatic lipid droplet formation modulation | 240,000 tested, 0.4% active | inhibition, % at 6.5 µM | AML12 mouse hepatocytes, oleate lipid droplets, BODIPY imaging;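 active means lipid droplet intensity inhibited by at least 50%, with more than 500 cells counted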
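Assay system: AML12 mouse liver cells | Compound: 6.5 µM single-point dosing | Schedule: Overnight exposure | Technique: Fluorescence imaging, 20x objective, two fields per well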
NPR2 activator: GC-B (human) receptor activation. AID 1920062. 370,000 tested, 0.11% active. activation, % at 10 µM. P20594. HEK293-GC-B cells, CNP EC30, cGMP TR-FRET; 0% at EC30 CNP, 100% saturating CNP;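 active means activation at 10 µM reaching about 35% in either raw or pattern-adjusted values, limit read from the data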
GRIN3A LBD mod: modulators (binders) of human NR3A ligand-binding domain. 340,000 tested, 2.5% active. AID 1259313. NR3A LBD differential scanning fluorimetry, Tm shift; 0% = protein alone, 100% = glycine-bound protein. Tm shift relative to glycine control, % at 25 µM;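 active means melting temperature shift of at least 10% of the positive control shift, at one fixed dose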
aDG glyco up: increases alpha dystroglycan glycosylation; Pro5-aDG cells, alpha-DG glycosylation AlphaScreen (IIH6); 0% Pro5, 100% B10-LARGE cell signal; activation, % at 10 µM; 360,000 tested, 0.22% active; AID 624168;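 active means activation of at least 8% versus controls, or a plate z-score of at least 8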;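 further: Pro5 are CHO cells carrying HIG-tagged alpha-DG that lacks glycosylation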
GC-A act: GC-A (human) enzyme activation; 370,000 tested, 0.14% active; activation, % at 10 µM; HEK293 GC-A cells, cGMP TR-FRET, EC30 ANP; 0% at EC30 ANP, 100% saturating ANP; AID 1671463; in the data active means activation above about 40%
Target sequence (P16066 whole entry, looked up): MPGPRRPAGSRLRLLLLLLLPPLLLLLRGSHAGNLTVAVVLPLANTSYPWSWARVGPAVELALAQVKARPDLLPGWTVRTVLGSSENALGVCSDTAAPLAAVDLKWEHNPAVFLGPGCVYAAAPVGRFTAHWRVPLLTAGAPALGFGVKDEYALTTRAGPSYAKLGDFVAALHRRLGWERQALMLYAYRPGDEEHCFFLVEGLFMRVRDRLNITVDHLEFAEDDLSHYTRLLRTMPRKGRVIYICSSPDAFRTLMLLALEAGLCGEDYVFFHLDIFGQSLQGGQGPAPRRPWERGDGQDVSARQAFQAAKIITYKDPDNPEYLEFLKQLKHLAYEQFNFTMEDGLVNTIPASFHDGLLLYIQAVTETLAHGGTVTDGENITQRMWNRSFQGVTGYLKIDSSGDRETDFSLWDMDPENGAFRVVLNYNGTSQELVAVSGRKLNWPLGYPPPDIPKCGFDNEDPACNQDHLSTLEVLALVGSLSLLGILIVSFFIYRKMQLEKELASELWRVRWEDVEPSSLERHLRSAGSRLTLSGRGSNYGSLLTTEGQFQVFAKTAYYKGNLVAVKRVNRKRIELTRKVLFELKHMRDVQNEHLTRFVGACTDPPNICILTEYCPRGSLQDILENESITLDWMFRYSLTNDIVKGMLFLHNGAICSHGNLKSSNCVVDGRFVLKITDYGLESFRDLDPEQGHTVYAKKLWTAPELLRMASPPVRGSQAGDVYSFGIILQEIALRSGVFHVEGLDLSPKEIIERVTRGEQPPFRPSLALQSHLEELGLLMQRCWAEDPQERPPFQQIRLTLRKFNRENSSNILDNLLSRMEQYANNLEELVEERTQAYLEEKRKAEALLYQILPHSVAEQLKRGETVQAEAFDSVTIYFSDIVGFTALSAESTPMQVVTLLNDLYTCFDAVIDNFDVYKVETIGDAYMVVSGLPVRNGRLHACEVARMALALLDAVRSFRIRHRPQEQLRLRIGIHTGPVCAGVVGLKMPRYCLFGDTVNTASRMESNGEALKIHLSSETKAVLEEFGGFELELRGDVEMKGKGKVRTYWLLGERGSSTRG
Starred values were filed as active, the others as inactive. Sampled rows, rich in hits. Any-hit rate of the full collection: about 3%.

Results for Cc1cc(C(=O)N/N=C/c2c(CO)cnc(C)c2O)c2ccccc2n1 ?
JMJD2C inh: -30; Hep lipid drop: -1; NPR2 activator: -4; GRIN3A LBD mod: 1; aDG glyco up: 0; GC-A act: -2

How did O=S(=O)(NCC1CCCO1)c1ccc(-c2ccc(S(=O)(=O)NCC3CCCO3)cc2)cc1 (stereo unspecified) do in these assays?
JMJD2C inh: -10; Hep lipid drop: -18; NPR2 activator: 0; GRIN3A LBD mod: 1; aDG glyco up: 7.4*; GC-A act: 3

How did CCOc1nc(-c2ccc(OC)cc2)ccc1-c1noc(C)n1 do in these assays?
JMJD2C inh: 6; Hep lipid drop: -5; NPR2 activator: -10; GRIN3A LBD mod: 25*; aDG glyco up: 0; GC-A act: -7

Results for COc1cccc(/C=N/N2CCN(C3c4ccccc4-c4ccccc43)CC2)c1O ?
JMJD2C inh: -11; Hep lipid drop: 57*; NPR2 activator: 1; GRIN3A LBD mod: 0; aDG glyco up: 0; GC-A act: -8

Results for CC(C)(C)NC(=O)/C(=C\C=C\c1ccccc1)NC(=O)c1ccc([N+](=O)[O-])cc1 ?
JMJD2C inh: 1; Hep lipid drop: -9; NPR2 activator: 3; GRIN3A LBD mod: 15*; aDG glyco up: 0; GC-A act: -3

How did CC(C)(C)OC(=O)NCCCCCc1cn([C@@H](CO)C(=O)NCCCCCCCCCCC(=O)N2CCN(C(=O)OC(C)(C)C)CC2)nn1 do in these assays?
JMJD2C inh: 2; NPR2 activator: 6; GRIN3A LBD mod: -2; aDG glyco up: 5.8*; GC-A act: -2

Results for CCCN(C(=O)CCOc1ccc(C(C)(C)C)cc1)c1c(N)n(Cc2ccccc2)c(=O)[nH]c1=O ?
JMJD2C inh: -9; NPR2 activator: 2; GRIN3A LBD mod: -1; aDG glyco up: 0; GC-A act: -1

How did Clc1ccc(-c2nnc(-c3ccccc3)nc2-c2c[nH]c3ccccc23)cc1 do in these assays?
JMJD2C inh: 10; Hep lipid drop: 0; NPR2 activator: -5; GRIN3A LBD mod: 7; aDG glyco up: 0; GC-A act: -2

Results for CC(C)(C)C(=O)Nc1cc2c3c(c1)CCN3C(=O)CC2 ?
JMJD2C inh: 6; Hep lipid drop: -1; NPR2 activator: 0; GRIN3A LBD mod: -1; aDG glyco up: 0; GC-A act: 4

How did COc1ccc(O)c(/C=N/NC(=O)c2ccc(OCc3cccc(Br)c3)cc2)c1 do in these assays?
JMJD2C inh: 26; NPR2 activator: -6; GRIN3A LBD mod: 27*; aDG glyco up: 0; GC-A act: -2

What do the screens show for `CN(Cc1ccc(Cl)cc1)C(C(=O)NC1CCCCC1)c1ccnc2ccccc12` (stereo unspecified)?
NPR2 activator: 2; aDG glyco up: 0; GC-A act: -4

How did CCOC(=O)C(NC(C)=O)(OCc1ccccc1)C(F)(F)F (stereo unspecified) do in these assays?
JMJD2C inh: 6; Hep lipid drop: 2; NPR2 activator: -2; GRIN3A LBD mod: -1; aDG glyco up: 0; GC-A act: 3

Results for COc1cccc(C(=O)N2CCC(Oc3cccnc3)CC2)c1 ?
NPR2 activator: -4; GC-A act: 3

Results for Cc1cc(NC(=S)N(CCCN2CCOCC2)Cc2ccco2)ccc1Cl ?
JMJD2C inh: 22; Hep lipid drop: 10; NPR2 activator: 6; GRIN3A LBD mod: 13*; aDG glyco up: 0; GC-A act: 1

Results for CC(C)(C)NC(=O)[C@H](c1cccnc1)N(C(=O)c1ccco1)c1ccc(C(C)(C)C)cc1 ?
NPR2 activator: -15; GC-A act: -18

What do the screens show for `CSCC[C@H](NC(=O)c1ccc2c(c1)OCO2)c1nnc2ccccn12`?
JMJD2C inh: -17; Hep lipid drop: -41; NPR2 activator: 2; GRIN3A LBD mod: -5; aDG glyco up: 0; GC-A act: 4

How did Cc1ccccc1CS(=O)(=O)Cc1ccc(C(=O)Nc2c(C)cccc2C)o1 do in these assays?
NPR2 activator: -6; GC-A act: 0

Results for C[C@H](O)[C@@H]1CN2CCc3ccc(-c4ccc5c(c4)OCO5)cc3[C@@H]2C[C@@H]1N(C)C(=O)Nc1ccccc1 ?
NPR2 activator: -6; GC-A act: -4

How did O=C(Cc1ccccc1)N/N=C/C=C/c1cccc([N+](=O)[O-])c1 do in these assays?
JMJD2C inh: -11; NPR2 activator: -5; GRIN3A LBD mod: 2; aDG glyco up: 0; GC-A act: -5

Results for COc1ccc(OC)c(S(=O)(=O)N2CCCC(C(=O)Nc3c(C)n(C)n(-c4ccccc4)c3=O)C2)c1 (stereo unspecified) ?
NPR2 activator: -4; GC-A act: 0

How did Cc1ccc(NC(=S)NNC(=O)CSc2nnc(-c3ccc(C)cc3)n2C2CCCCC2)cc1 do in these assays?
NPR2 activator: 0; GC-A act: 3

What do the screens show for `COCCCNC(=O)CN1C(=O)C2CCCCN2C(=O)c2ccccc21` (stereo unspecified)?
NPR2 activator: 11; GC-A act: 3

How did c1ccc(CSc2ccc(-c3cccs3)nn2)cc1 do in these assays?
JMJD2C inh: -4; Hep lipid drop: -6; NPR2 activator: -4; GRIN3A LBD mod: 19*; aDG glyco up: 0; GC-A act: 3

What do the screens show for `NS(=O)(=O)c1cccc(NC(=O)COC(=O)c2cc(-c3ccc(Cl)cc3)nc3ccccc23)c1`?
JMJD2C inh: -1; Hep lipid drop: 3; NPR2 activator: -8; GRIN3A LBD mod: 34*; aDG glyco up: 0; GC-A act: -2

Results for OC[C@@H]1[C@@H](c2ccc(Cl)cc2)C(c2ccc(F)cc2)=NN1c1ccccc1 ?
NPR2 activator: -5; GRIN3A LBD mod: 30*; aDG glyco up: 1; GC-A act: -6

What do the screens show for `COc1ccc(S[C@]2(C(=O)N3CCN(c4ncccn4)CC3)CC(=O)N(c3ccccc3)[C@@H]2c2ccc(OC)cc2)cc1`?
NPR2 activator: -7; GC-A act: -5

How did Cc1sc(NC(=O)CN2CCCC2)nc1-c1ccc2c(c1)CCN2C(=O)c1cccc(F)c1 do in these assays?
JMJD2C inh: -5; Hep lipid drop: -6; NPR2 activator: 0; GRIN3A LBD mod: -2; aDG glyco up: 2.7*; GC-A act: 1

How did COc1ccc2[nH]c(-c3ccccc3)cc2c1 do in these assays?
JMJD2C inh: -4; Hep lipid drop: 11; NPR2 activator: -3; GRIN3A LBD mod: 12*; aDG glyco up: 0; GC-A act: 6

What do the screens show for `Cc1ccc(OCc2nnc(SCC(=O)c3ccc(-c4ccccc4)cc3)n2Cc2ccco2)cc1`?
NPR2 activator: -9; GC-A act: -3

Results for COc1cc(/C=C2/C(=O)ON=C2C)cc(Cl)c1O ?
JMJD2C inh: 0; Hep lipid drop: 13; NPR2 activator: 1; GRIN3A LBD mod: 26*; aDG glyco up: 0; GC-A act: 6
